Assay [1] can be described thus: Inhibition of synthetic amyloid beta42 oligomer formation by Western blot. Summed up: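 Aβ42 (NaOH stock, 45 µM final) incubated in PBS pH 7.4, 0.02% sodium azide at room temperature without stirring for 5 days, with compound at 300 µM in DMSO; vehicle controls at 1% DMSO. Aliquots were mixed 1:1 with 2x SDS sample buffer, boiled 5 min, and run on 4-20% Tris-HCl gels. The gels were transferred to nitrocellulose and probed with A11 anti-oligomer antibody, with 6E10 also used.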
In general terms: Immunoblotting shows a protein as a band on a membrane.

The nature of assay [2]: Inhibition of synthetic amyloid beta-42 fibrillation at 300 uM by light scattering analysis relative to control. Summed up:
(§1)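 Aβ42 (45 µM final) from 2 mM NaOH stock, diluted into 10 mM HEPES, 100 mM NaCl, 0.02% sodium azide, pH 7.4; stirred at room temperature 4 days with compound in DMSO (controls 1% DMSO). Turbidity at 400 nm, corrected by the 400 nm reading of supernatant after 14,000 rpm, 30 min centrifugation; triplicate, relative to control.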

Assay [3] in a line: Inhibition of synthetic amyloid beta42 fibrillation at 300 uM by ThT fluorescence analysis relative to control. In short, it runs like this: (§2)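 Aβ42 (45 µM final) from 2 mM NaOH stock, sonicated, diluted into 10 mM HEPES, 100 mM NaCl, 0.02% sodium azide, pH 7.4; stirred at room temperature 4 days with compound in DMSO (controls 1% DMSO). Aliquot mixed with 3 µM ThT; ex 442 nm, em 482 nm; corrected with parallel protein-free reactions; triplicate, % of control.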

Assay [4] in a line: Inhibition of synthetic amyloid beta-42 fibrillation at 30 uM by ThT fluorescence analysis relative to control. In short, it runs like this: as §2
Assay [5] in a line: Inhibition of synthetic amyloid beta-42 oligomerization by ELISA.
A short description of assay [6]: Inhibition of synthetic amyloid beta-42 fibrillation at 30 uM by light scattering analysis relative to control. Summed up:
as §1

From ChEMBL document CHEMBL1143831, “Small molecule inhibitors of aggregation indicate that amyloid beta oligomerization and fibrillization pathways are independent and distinct” (J Biol Chem, 2007) come the findings set out here.

Structures can show the parent of a compound that is named as a salt. Active and inactive are the calls of the source. The rule behind the calls is not given here.

On to CETRIMIDE [listing 1 of 2 here], for which the result in assay [1] and in assay [2] was inactive. Besides, the inhibition in assay [3] amounted to 0.7%; in assay [4], 112%.
Turning to `O=c1cc2oc3cc(O)c(-c4ccc(O)cc4O)cc3nc-2cc1-c1ccc(O)cc1O` [LACMOID], the result in assay [1] was inactive. The same molecule came in with a concentration for half-maximal inhibition (IC50) in assay [5] of 25.5 µM.
For `C=C1c2c(Cl)ccc(O)c2C(=O)C2=C(O)[C@]3(O)C(=O)C(C(N)=O)=C(O)[C@@H](N(C)C)[C@@H]3[C@@H](O)[C@H]12.O=C(O)c1cc(S(=O)(=O)O)ccc1O` [MECLOCYCLINE SULFOSALICYLATE], in that order: “inactive” and 0.25 µM.
`Nc1c(/N=N/c2ccc(-c3ccc(/N=N/c4cc(S(=O)(=O)O)c5ccccc5c4N)cc3)cc2)cc(S(=O)(=O)O)c2ccccc12` [CONGO RED]: the outcome in assay [1] was inactive. In addition, half-maximal inhibition in assay [5] (IC50) required 10 µM.
In turn, `COc1ccc2c(c1)c(CC(=O)O)c(C)n2C(=O)c1ccc(Cl)cc1` [INDOMETHACIN] returned a concentration for half-maximal inhibition (IC50) in assay [5] of 958 µM.
`C1CCSC1` [TETRAHYDROTHIOPHENE]: in assay [1], the result was Active. In assay [5], this molecule returned a 50% inhibitory concentration (IC50) of 122 µM.
As to `CO[C@H]1/C=C/O[C@@]2(C)Oc3c(C)c(O)c4c(O)c(cc(O)c4c3C2=O)NC(=O)/C(C)=C\C=C\[C@H](C)[C@H](O)[C@@H](C)[C@@H](O)[C@@H](C)[C@H](OC(C)=O)[C@@H]1C` [RIFAMYCIN], in assay [1], the outcome was inactive. In assay [5], this molecule came in with a concentration for half-maximal inhibition (IC50) of 31.6 µM.
As for `CCN(CCO)c1ccc(/N=N/c2sc3cc(OC)ccc3[n+]2C)cc1` [BASIC BLUE 41], the outcome in assay [1] was inactive. In assay [5], the IC50 stood at 0.12 µM.
For the molecule `COc1ccc2nc3cc(Cl)ccc3c(NC(C)CCCN(CCCl)CCCl)c2c1` (stereo not given), in assay [5], inhibition was half-maximal at 2050 µM (IC50).
As to `COc1cccc2c1C(=O)c1c(O)c3c(c(O)c1C2=O)C[C@@](O)(C(C)=O)C[C@@H]3O[C@H]1C[C@H](N)[C@H](O)[C@H](C)O1` [DAUNORUBICIN HYDROCHLORIDE], the outcome in assay [1] was inactive. The same molecule returned an IC50 in assay [5] of 7.48 µM.
CETRIMIDE [listing 2 of 2 here] showed a half-inhibitory concentration (IC50) in assay [5] of 15.9 µM.
On to `O=C1C=CC(=O)c2c(O)cccc21` [JUGLONE], for which the outcome in assay [1] was Active. For the same molecule, half-maximal inhibition in assay [5] (IC50) required 67.6 µM.
In the same order, the values of `O=c1c(O)c(-c2cc(O)c(O)c(O)c2)oc2cc(O)cc(O)c12` [MYRICETIN] are “Active” and 107 µM.
Regarding `CCN(CC)c1ccc2c(-c3ccccc3C(C)=O)c3ccc(=[N+](CC)CC)cc-3oc2c1`, half-maximal inhibition in assay [5] (IC50) required 310 µM.
Same read-out and setting: to `COc1cc(/C=C/C(=O)CC(=O)/C=C/c2ccc(O)c(OC)c2)ccc1O` [CURCUMIN] belongs 361 µM.
Take `COc1cccc(C=O)c1O`: the result in assay [1] was inactive. For the same molecule, inhibition in assay [5] was half-maximal at 6.15 µM (IC50).
With `CC(Cc1ccc(O)c(O)c1)C(C)Cc1ccc(O)c(O)c1` (stereo not given) [NORDIHYDROGUAIARETIC ACID], in assay [1], the outcome was inactive. The same molecule registered an IC50 in assay [5] of 14.5 µM.
In the same order, the values of `Cc1ccc2ccc3ccc(C)nc3c2n1` [NEOCUPROINE] are “inactive” and 17.4 µM.
In the case of `OCCN1CCN(CCCN2c3ccccc3Sc3ccc(Cl)cc32)CC1` [PERPHENAZINE], in assay [5], inhibition was half-maximal at 26.1 µM (IC50).
`CN(C)[C@@H]1C(O)=C(C(=O)NCN2CCCC2)C(=O)[C@@]2(O)C(O)=C3C(=O)c4c(O)cccc4[C@@](C)(O)[C@H]3C[C@@H]12` [ROLITETRACYCLINE]: the result in assay [1] was inactive. The same molecule showed a half-maximal inhibitory concentration (IC50) in assay [5] of 1.87 µM.
In the case of `COc1cc(-c2ccc(/N=N/c3ccc4c(S(=O)(=O)O)cc(S(=O)(=O)O)c(N)c4c3O)c(OC)c2)ccc1/N=N/c1ccc2c(S(=O)(=O)O)cc(S(=O)(=O)O)c(N)c2c1O` [CHICAGO SKY BLUE SODIUM], in assay [1], the result was inactive. The same molecule came in with a 50% inhibitory concentration (IC50) in assay [5] of 2.58 µM.
`O=C(c1ccccc1O)c1ccccc1O` [2,2'-DIHYDROXYBENZPHENONE]: in assay [5], the IC50 turned out to be 244 µM.
On the same count and under the same terms, next, `O=S1(=O)OC(c2ccc(O)cc2)(c2ccc(O)cc2)c2ccccc21` [PHENOLSULFONPHTHALEIN]: 426 µM.
Take `O=C1C=Cc2ccccc2C1=O` [1,2-NAPHTHOQUINONE]: the result in assay [1] was inactive. Also, 11.5 µM corresponded to half-maximal inhibition in assay [5] (IC50).
In turn, `O=C(O)c1ccccc1-c1c2cc(Br)c(=O)c(Br)c-2oc2c(Br)c(O)c(Br)cc12` [EOSIN Y SODIUM] gave an IC50 in assay [5] of 2790 µM.
For `CNc1ccc2nc3ccc(N)cc3[s+]c2c1` [AZURE C], the outcome in assay [1] was inactive. Also, the IC50 in assay [5] was 0.09 µM.
Turning to “N,N,N-trimethylhexadecan-1-aminium bromide”, the result in assay [1] and in assay [2] was inactive. Further, the inhibition in assay [3] was determined as 0.5%; in assay [4], 9.8%. The outcome in assay [6] was Active.

As a reminder, the inhibition is the relative decrease from the control value, in per cent. What is called IC50 is the concentration needed to halve the response being measured. Higher therefore signals weaker potency in that assay.
